Calls of active or inactive are those of the source. The rule behind the calls is not given here.
Columns and labels:
A549 [1] = assay: Cytotoxicity against human A549 cells assessed as growth inhibition under aerobic condition after 72 hrs by SRB assay; format: functional, cell-based; conditions: A549, 72 h
Method in brief: (§1)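 Before the assay, A549 and PC3/MM2 cells were adapted for one week under hypoxia (37 °C, 5% CO2, 0.5% O2), subcultured twice; viability was checked by trypan blue. Cells were plated, held 24 h aerobic (37 °C, 5% CO2) or hypoxic, then exposed 72 h to 10 concentrations. SRB read-out per NCI DTP. Growth = [(Ti − Tz)/(C − Tz)] × 100%. IC50 by sigmoidal nonlinear regression, n = 3 independent experiments.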

A549 [2] = assay: Cytotoxicity against human A549 cells assessed as growth inhibition under hypoxic condition after 72 hrs by SRB assay; format: functional, cell-based; conditions: A549, 72 h; method in brief: as §1
[3] = Cytotoxicity against human PC3MM2 cells assessed as growth inhibition under aerobic condition after 72 hrs by SRB assay; format: functional, cell-based; conditions: PC3MM2, 72 h; method in brief: as §1
[4] = Cytotoxicity against human PC3MM2 cells assessed as growth inhibition under hypoxic condition after 72 hrs by SRB assay; format: functional, cell-based; conditions: PC3MM2, 72 h; method in brief: as §1
A549 [5] = assay: Hypoxic cytotoxicity ratio of IC50 for human A549 cell under aerobic condition to IC50 for human A549 cells under hypoxic condition; format: functional
[6] = Hypoxic cytotoxicity ratio of IC50 for human PC3MM2 cell under aerobic condition to IC50 for human PC3MM2 cells under hypoxic condition; format: functional
L1210 [7] = assay: Cytotoxicity against mouse L1210 cells assessed as growth inhibition after 72 hrs by phosphatase assay; format: functional, cell-based
Method in brief: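 L1210 mouse leukemia cells were seeded at 30,000 cells/mL in DMEM with 10% FBS and grown 24 h at 37 °C, 5% CO2. DMSO dilutions were then added at six concentrations between 0–100 or 0–1000 nM, in duplicate, for 72 h. Read-out: phosphatase substrate in 0.1 M NaOAc pH 5.5 with 0.1% Triton X-100, 5 min at 37 °C, stopped with NaOH, A405. IC50 is the average of ≥4 determinations.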

[8] = Stability of the compound in H2, Pd/C, MeOH, at 23 degC after 1 hr; format: physicochemical
L1210 [9] = assay: Antitumor activity against mouse L1210 cells allografted in B6D2F1 mouse assessed as mean survival period at 1000 ug/kg, ip tid administered on day 1 to 9 measured after 366 days relative to vehicle-treated control; format: functional
Method in brief: (§2)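 L1210 cells (1 × 10^6) injected i.p. into B6D2F1 mice on day 0; 10 mice per group, randomized to vehicle or treatment. Dosing in 100% DMSO i.p. on days 1, 5 and 9 at 60–2500 μg/kg/inj. Animals were monitored daily and weighed twice weekly, with follow-up extended to 366 days. T/C = total survival days of the treated group ÷ total survival days of the control group × 100.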

[10] = Half life of the compound in HCl/EtOAc at 23 degC; format: physicochemical
L1210 [11] = assay: Antitumor activity against mouse L1210 cells allografted in B6D2F1 mouse assessed as mean survival period at 60 ug/kg, ip tid administered on day 1 to 9 measured after 366 days relative to vehicle-treated control; format: functional; method in brief: as §2
[12] = Half life in mouse plasma
L1210 [13] = assay: Antitumor activity against mouse L1210 cells allografted in B6D2F1 mouse assessed as mean survival period at 2500 ug/kg, ip tid administered on day 1 to 9 measured after 366 days relative to vehicle-treated control; format: functional; method in brief: as §2
[14] = Half life of the compound in phosphate buffer at pH 7
Neurospora discreta [15] = assay: Induction of Neurospora discreta w794 [5-32P]-DNA alkylation thermal-induced strand cleavage at 1 x 10^-2 M incubated for 48 hrs at 23 degC followed by thermolysis at 100 degC measured after 30 mins by PAGE/autoradiographic analysis
[16] = Stability of the compound in Mo(CO)6, MeCN/H2O after 3 hrs; format: physicochemical
Mus musculus [17] = assay: Toxicity in B6D2F1 mouse allografted with mouse L1210 cells assessed as mortality at 60 ug/kg, ip tid administered on day 1 to 9 measured after 366 days; format: organism-based; conditions: in vivo, 0.06 mg/kg, 8784 h
Method in brief: (§3)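 Syngeneic L1210 cells (1 × 10^6) were given i.p. to B6D2F1 mice on day 0; 10 per group. Compound in 100% DMSO was injected i.p. on days 1, 5 and 9. Animals were monitored daily and weighed twice weekly, with the study extended to 366 days. Deaths from drug toxicity were recorded.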

[18] = Fraction unbound in human plasma; format: ADME, cell-free
L1210 [19] = assay: Antitumor activity against mouse L1210 cells allografted in B6D2F1 mouse assessed as mean survival period at 500 ug/kg, ip tid administered on day 1 to 9 measured after 366 days relative to vehicle-treated control; format: functional; method in brief: as §2
[20] = Half life in human plasma
L1210 [21] = assay: Antitumor activity against mouse L1210 cells allografted in B6D2F1 mouse assessed as mean survival period at 200 ug/kg, ip tid administered on day 1 to 9 measured after 366 days relative to vehicle-treated control; format: functional; method in brief: as §2
Neurospora discreta [22] = assay: Induction of Neurospora discreta w794 [5-32P]-DNA alkylation assessed as thermal-induced strand cleavage at 1 x 10^-3M incubated for 48 hrs at 23 degC followed by thermolysis at 100 degC for 30 mins measured after 12 to 48 hrs by PAGE/autoradiographic analysis in presence of L-glutathione
[23] = Fraction unbound in mouse plasma; format: ADME, cell-free
Neurospora discreta [24] = assay: Induction of Neurospora discreta w794 [5-32P]-DNA alkylation assessed as thermal-induced strand cleavage at 1 x 10^-5 M incubated for 2 hrs at 23 degC followed by thermolysis at 100 degC measured after 30 mins by PAGE/autoradiographic analysis in absence of L-glutathione
Method in brief: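 Labeled DNA was incubated with agent for 2 h at 23 °C. Unbound agent was removed by EtOH precipitation, then thermolysis for 30 min at 100 °C, 8% denaturing PAGE and autoradiography, with Sanger G, C, A, T lanes as markers. In the glutathione arm, agent at 1 × 10−5 M was first held at 37 °C with 1 M L-glutathione for 12 or 48 h.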

Neurospora discreta [25] = assay: Induction of Neurospora discreta w794 [5-32P]-DNA alkylation assessed as thermal-induced strand cleavage at 1 x 10^-5 M incubated for 2 hrs at 23 degC followed by thermolysis at 100 degC for 30 mins measured after 12 to 24 hrs by PAGE/autoradiographic analysis in presence of L-glutathione
Mus musculus [26] = assay: Toxicity in B6D2F1 mouse allografted with mouse L1210 cells assessed as mortality at 100 to 250 ug/kg, ip tid administered on day 1 to 9 measured after 366 days; format: organism-based; conditions: in vivo, 8784 h; method in brief: as §3
Neurospora discreta [27] = assay: Induction of Neurospora discreta w794 [5-32P]-DNA alkylation assessed as thermal-induced strand cleavage at 1 x 10^-5 M to 1 X 10^-4 M incubated for 48 hrs at 23 degC followed by thermolysis at 100 degC measured after 30 mins by PAGE/autoradiographic analysis
L1210 [28] = assay: Antitumor activity against mouse L1210 cells allografted in B6D2F1 mouse assessed as mean survival period at 100 ug/kg, ip tid administered on day 1 to 9 measured after 366 days relative to vehicle-treated control; format: functional; method in brief: as §2
L1210 [29] = assay: Antitumor activity against mouse L1210 cells allografted in B6D2F1 mouse assessed as mean survival period at 250 ug/kg, ip tid administered on day 1 to 9 measured after 366 days relative to vehicle-treated control; format: functional; method in brief: as §2
Neurospora discreta [30] = assay: Induction of Neurospora discreta w794 [5-32P]-DNA alkylation assessed as thermal-induced strand cleavage at 1 x 10^-3 M incubated for 2 hrs at 23 degC followed by thermolysis at 100 degC for 30 mins measured after 12 to 48 hrs by PAGE/autoradiographic analysis in presence of L-glutathione; conditions: in the assay text read “1 x 10^-5 M” for “1 x 10^-3 M”
Method in brief: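 Agent first held with 1 M L-glutathione at 37 °C for 12 or 48 h to cause reductive activation. It was then incubated with 5′-32P-labelled w794 DNA at 23 °C for 2 h, and unbound agent was removed by EtOH precipitation. Thermolysis followed at 100 °C for 30 min, then 8% denaturing PAGE and autoradiography against Sanger sequencing lanes.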

Neurospora discreta [31] = assay: Induction of Neurospora discreta w794 [5-32P]-DNA alkylation assessed as thermal-induced strand cleavage at 1 x 10^-3 M incubated for 2 hrs at 23 degC followed by thermolysis at 100 degC for 30 mins measured after 12 to 24 hrs by PAGE/autoradiographic analysis in absence of L-glutathione
Method in brief: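 Agent incubated with 5′-32P-labelled w794 DNA at 23 °C for 2 h; unbound agent removed by EtOH precipitation. Thermolysis at 100 °C for 30 min induced strand cleavage at alkylation sites. Read-out by 8% denaturing PAGE and autoradiography, alongside Sanger G, C, A and T sequencing lanes and untreated control DNA. No glutathione present.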

In the case of O=C1Nc2cccc3c4c(cc(c23)O1)N(C(=O)c1cc2cc(NC(=O)c3cc5ccccc5[nH]3)ccc2[nH]1)C[C@H]4CCl, the IC50 (A549 [1]) is reported as 90 nM, the IC50 (A549 [2]) is reported as 90 nM and the IC50 [3] is reported as 320 nM. The IC50 [4] was 170 nM, the “Ratio IC50” value (A549 [5]) was 1 and the “Ratio IC50” value [6] was 1.9.
Compound CN1Oc2cc3c(c4cccc(c24)C1=O)[C@@H](CCl)CN3C(=O)c1cc2cc(NC(=O)c3cc4ccccc4[nH]3)ccc2[nH]1 has an IC50 (L1210 [7]; Mus musculus, L1210, 72 h) of 740 nM.
With CN1Oc2cc3c(c4cccc(c24)C1=O)[C@H](CCl)CN3C(=O)c1cc2cc(NC(=O)c3cc4ccccc4[nH]3)ccc2[nH]1 the Stability [8] was “Unstable”, the T/C (L1210 [9]) was greater than 1130 and the half-life [10] was greater than 72 h. The T/C (L1210 [11]) was 159, the IC50 (A549 [1]) was 25 nM and the half-life [12] was greater than 48 h. It also gave a T/C (L1210 [13]) greater than 1500, an IC50 (A549 [2]) of 5 nM and a half-life [14] greater than 672 h. For the same compound, the Activity (Neurospora discreta [15]) was “inactive”, the IC50 [3] was 350 nM and the Stability [16] was “Unstable”. For the same compound, the Activity (Mus musculus [17]) was “Toxic”, the IC50 [4] was 35 nM and the fraction unbound [18] was less than 0.05. The “Ratio IC50” value (A549 [5]) was 5, the “Ratio IC50” value [6] was 10 and the T/C (L1210 [19]) was greater than 1142. For the same compound, the IC50 (L1210 [7]; Mus musculus, L1210, 72 h) was 0.99 nM, the half-life [20] was greater than 168 h and the T/C (L1210 [21]) was greater than 386.
For CNC(=O)c1cccc2c3c(cc(O)c12)N(C(=O)c1cc2cc(NC(=O)c4cc5ccccc5[nH]4)ccc2[nH]1)CC3CCl (racemic), the Activity (Neurospora discreta [22]) was “Active” and the IC50 (L1210 [7]; Mus musculus, L1210, 72 h) was 0.073 nM.
Work on O=C(Nc1ccc2[nH]c(C(=O)N3CC(CCl)c4c3cc(O)c3ccccc43)cc2c1)c1cc2ccccc2[nH]1 (stereo not given) yielded an IC50 (L1210 [7]; Mus musculus, L1210, 72 h) of 0.9 nM.
In the case of CC(C)(C)OC(=O)N1C[C@H](CCl)c2c1cc1c3c(cccc23)C(=O)NO1, the IC50 (L1210 [7]; Mus musculus, L1210, 72 h) is reported as greater than 1000 nM.
For O=C(Nc1ccc2[nH]c(C(=O)N3C[C@@H](CCl)c4c3cc3c5c(cccc45)C(=O)NO3)cc2c1)c1cc2ccccc2[nH]1, the half-life [12] was greater than 48 h, the fraction unbound [23] was less than 0.05 and the Activity (Neurospora discreta [24]) was “inactive”. The IC50 (L1210 [7]; Mus musculus, L1210, 72 h) was 0.3 nM and the Activity (Neurospora discreta [25]) was “Active”.
With O=C(Nc1ccc2[nH]c(C(=O)N3C[C@@H](CCl)c4c3cc(O)c3ccccc43)cc2c1)c1cc2ccccc2[nH]1 [SECO-CBI-INDOLE] the T/C (L1210 [11]) was greater than 284, the Activity (Mus musculus [26]) was “Toxic” and the Activity (Neurospora discreta [27]) was “Active”. For the same compound, the T/C (L1210 [28]) was 36, the T/C (L1210 [29]) was 21 and the T/C (L1210 [19]) was 17.
For COc1c(O)c2c(c3cc(C(=O)N4CCc5c4c(O)c(OC)c4[nH]c(C(=O)N6CC7CC78C6=CC(=O)c6[nH]cc(C)c68)cc54)[nH]c13)CCN2C(N)=O (stereo not given) [CC-1065], the IC50 (L1210 [7]; Mus musculus, L1210, 72 h) was 0.02 nM.
For CC(C)(C)OC(=O)NOc1cc2c(c3ccccc13)[C@H](CCl)CN2C(=O)c1cc2cc(NC(=O)c3cc4ccccc4[nH]3)ccc2[nH]1, the Activity (Neurospora discreta [30]) was “Active” and the Activity (Neurospora discreta [31]) was “inactive”.
With CC(C)(C)OC(=O)N1C[C@H]2C[C@@]23C1=CC(=O)c1ccccc13 the IC50 (L1210 [7]; l1210) was 900 nM.
Compound O=C(Nc1ccc2[nH]c(C(=O)N3C[C@H](CCl)c4c3cc3c5c(cccc45)C(=O)NO3)cc2c1)c1cc2ccccc2[nH]1 has an IC50 (L1210 [7]; Mus musculus, L1210, 72 h) of 65 nM.
Work on COC(=O)c1cc2c([nH]1)C(=O)C=C1N(C(=O)c3cc4cc(OC)c(OC)c(OC)c4[nH]3)CC3CC123 (stereo not given) [DUOCARMYCIN SA] yielded an IC50 (L1210 [7]; Mus musculus, L1210, 72 h) of 0.1 nM.
With CN1Oc2cc3c(c4cccc(c24)C1=O)[C@@H](CCl)CN3C(=O)OC(C)(C)C the IC50 (L1210 [7]; Mus musculus, L1210, 72 h) was greater than 1000 nM.

— ChEMBL document CHEMBL2346555, “Efficacious cyclic N-acyl O-amino phenol duocarmycin prodrugs” (J Med Chem, 2013)
